Our source for the inhibition values is ChEMBL document CHEMBL1141102, “Structure-activity studies of peptides from the "hot-spot" region of human CD2 protein: development of peptides for immunomodulation” (2005).

Where a SMILES comes first, the peptide text is derived from it. Bridges are numbered along the chain shown (N, C = ends). [ ]: non-standard residue; d: D form. The star is where a group is joined. Pen = CC(C)(S)[C@H](N)C(=O)O; Acm = CC(=O)NC*

A word on the inhibition: it is how much of the control response was suppressed. A lower inhibition goes with a weak effect.

A short description of test [1]: Percent inhibition of CD58 and CD2 interaction in caco-2 and Jurkat cell adhesion assay at 90 uM. The conditions noted are these: Homo sapiens. The class given is functional. In outline: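 Confluent Caco-2 monolayers (passages 50–60, human CD58) preincubated with peptide in MEM-α at 37 °C for 30 min. Jurkat cells (CD2), loaded with 2 μM BCECF at 37 °C for 1 h, then added at 1×10^6 cells/well for 45 min at 37 °C. Nonadherent cells washed off with PBS; bound cells lysed in 2% Triton X-100/0.2 N NaOH. Background-corrected fluorescence read; percent inhibition; mean of three experiments.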

Test [2] addresses T1, Lymphocyte function-associated antigen 3 (Homo sapiens) (UniProt P19256).
T1 sequence (whole entry): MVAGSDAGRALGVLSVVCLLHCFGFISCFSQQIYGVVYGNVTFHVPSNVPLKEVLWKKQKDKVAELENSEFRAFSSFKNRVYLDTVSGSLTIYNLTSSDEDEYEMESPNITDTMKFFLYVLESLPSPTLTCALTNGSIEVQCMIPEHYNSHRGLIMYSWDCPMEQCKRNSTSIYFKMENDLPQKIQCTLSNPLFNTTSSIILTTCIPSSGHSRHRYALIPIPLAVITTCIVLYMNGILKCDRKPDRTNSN
Description: Percent inhibition of E-rossette formation in sheep red blood cells at 200 uM on incubation with T-cells; range 5-15%. The class given is functional, cell-based. The conditions noted are these: Ovis aries. Put shortly: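 Sheep RBCs treated with AET at 37 °C for 15 min, used as 0.5% suspension. Peptide serially diluted in PBS, incubated with the SRBCs at 37 °C for 30 min, then Jurkat cells (2×10^6 cells/mL) added for 15 min. Cells pelleted and held at 4 °C for 1 h. Rosettes counted by hemocytometer on at least 200 cells; percent inhibition; mean of three independent experiments.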

On to `CC[C@H](C)[C@@H]1NC(=O)[C@@H](N)C(C)(C)SSC[C@@H](C(=O)O)NC(=O)[C@H](CC(C)C)NC(=O)[C@H](C(C)C)NC(=O)[C@H](CC(N)=O)NC(=O)[C@H](CCCCN)NC(=O)CNC(=O)[C@H](CCCCN)NC(=O)[C@H]([C@@H](C)O)NC(=O)[C@H](CC(=O)O)NC(=O)[C@H](Cc2ccc(O)cc2)NC1=O`, for which the inhibition at 90 µM in test [1] is 50%. The same measure, in the same setting: next, `CC(=O)NCSC[C@H](NC(=O)[C@H](Cc1ccccc1)NC(=O)[C@@H](NC(=O)[C@H](CCC(=O)O)NC(=O)[C@H](CCCCN)NC(=O)[C@H](CCC(=O)O)NC(=O)[C@H](CCCCN)NC(=O)[C@H](CCCN=C(N)N)NC(=O)[C@H](Cc1ccccc1)NC(=O)[C@H](CCC(N)=O)NC(=O)[C@H](C)NC(=O)[C@@H](N)C(C)(C)SCNC(C)=O)[C@@H](C)O)C(=O)O` (H-[Pen](Acm)AQFRKEKETFC(Acm)-OH): 25%. H-SIYDTKGKNVLE-NH2 came in with an inhibition at 90 µM in test [1] of 25%. In addition, the inhibition in test [2] is 15%. In test [1], `NCCCC[C@@H]1NC(=O)[C@@H](CCC(=O)O)NC(=O)[C@H](CCCCN)NC(=O)[C@@H](CCCN=C(N)N)NC(=O)[C@H](Cc2ccccc2)NC(=O)[C@@H](CCC(=O)O)NC1=O` showed an inhibition at 90 µM of 25%. The same measure, in the same setting: the result for `C[C@@H]1NC(=O)[C@@H](N)C(C)(C)SSC[C@@H](C(=O)O)NC(=O)[C@H](Cc2ccccc2)NC(=O)[C@H]([C@@H](C)O)NC(=O)[C@H](CCC(=O)O)NC(=O)[C@H](CCCCN)NC(=O)[C@H](CCC(=O)O)NC(=O)[C@H](CCCCN)NC(=O)[C@H](CCCN=C(N)N)NC(=O)[C@H](Cc2ccccc2)NC(=O)[C@H](CCC(N)=O)NC1=O` (H-[Pen]AQFRKEKETFC-OH; disulfide 1-12) reads 50%. Still for that read-out and setting: the result for `C[C@@H](O)[C@@H]1NC(=O)[C@@H](CC(=O)O)NC(=O)[C@H](Cc2ccc(O)cc2)NC(=O)[C@@H](CCCCN)NC(=O)CNC(=O)[C@@H](CCCCN)NC1=O` reads 20%.
